Results from ChEMBL document CHEMBL1124829, “Methylating agents as trypanocides” (1990).

How the values were obtained:
Type in all cases: functional
[1] = system: Mus musculus; assay: (§1) Mean life extension in mice bearing Trypanosoma rhodesiense, after ip administration at a dose of 0.2 mmol/kg; design: unit: days
Outline: (§2)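 Female CD-1 mice, 6-8 weeks old, 25-35 g, infected ip with about 10^6 freshly isolated trypanosomes in PBSG. At day 3 post-infection they got a single ip dose, dissolved in 50 µL DMSO or in 0.5 mL PBSG adjusted to pH 7.4. Activity is the days of survival beyond vehicle-only controls, as the mean of 4 mice to the nearest day. Parasitemia was monitored to exclude toxic deaths.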

[2] = system: Mus musculus; assay: Mean life extension in mice bearing Trypanosoma rhodesiense, after ip administration at a dose of 0.5 mmol/kg
[3] = system: Mus musculus; assay: Mean life extension was determined in mice bearing Trypanosoma brucei (M110) after administration of 0.2 mmol/kg per dose
Outline: (§3)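 Female CD-1 mice, 6-8 weeks old, were infected ip with about 10^6 cells in PBSG. When parasitemia reached about 10^8 cells/mL they got a single 0.2 mmol/kg dose in DMSO. The result is days survived beyond DMSO-only controls, as the mean of 4 animals to the nearest day with SE. Survival of 30 days or more was counted as cure.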

[4] = system: Mus musculus; assay: Mean life extension was determined in mice bearing Trypanosoma brucei gambiense (TxTAT 1.0), after administration of 0.2 mmol/kg per dose; outline: as §3
[5] = system: Mus musculus; assay: Mean life extension was determined in mice bearing Trypanosoma brucei rhodesiense (YTAT 1.1) after administration of 0.2 mmol/kg per dose; outline: as §3
[6] = system: Mus musculus; assay: Mean life extension was determined in mice bearing Trypanosoma equiperdum (1559), after administration of 0.2 mmol/kg per dose; outline: as §3
[7] = system: Mus musculus; assay: Mean life extension was determined in mice bearing Trypanosoma evansi (SAK), after administration of 0.2 mmol/kg per dose; outline: as §3
[8] = system: Mus musculus; assay: Mean life extension was determined in mice bearing Trypanosoma evansi (SN) after administration of 0.2 mmol/kg per dose; outline: as §3
[9] = system: Mus musculus; assay: Mean life extension in mice bearing Trypanosoma rhodesiense, after ip administration at 0.5 mmol/kg dose; outline: as §2
[10] = system: Mus musculus; assay: Mean life extension in mice bearing Trypanosoma rhodesiense, after ip administration at 0.4 mmol/kg dose
[11] = system: Mus musculus; assay: Mean life extension in mice bearing Trypanosoma rhodesiense, after ip administration at 0.9 mmol/kg dose; outline: as §2
[12] = system: Mus musculus; assay: as §1; outline: as §2

Structure (SMILES) | Mean life extension [1] | other results
CCNNCC.Cl.Cl | 0 | –
CNNC.Cl.Cl | 4 | –
CNN.Cl.Cl | – | Mean life extension [2]: 1
CN(NC(=O)c1ccccc1)C(=O)c1ccccc1 | 0 | –
O=S(=O)(NNS(=O)(=O)c1ccccc1)c1ccccc1 | 0 | –
CN(NS(C)(=O)=O)S(C)(=O)=O | 12 | Mean life extension [3]: 11; Mean life extension [4]: 13; Mean life extension [5]: 12; Mean life extension [6]: 12; Mean life extension [7]: >30; Mean life extension [8]: 12
CN(NS(=O)(=O)c1ccccc1)S(=O)(=O)c1ccccc1 | 5 | –
COc1ccc(S(=O)(=O)NN(C)S(C)(=O)=O)cc1 | 4 | –
CN(C)/N=N/c1[nH]cnc1C(N)=O [DACARBAZINE] | 6 | Mean life extension [9]: >30
Cl.Cl.NN [HYDRAZINE DIHYDROCHLORIDE] | – | Mean life extension [2]: 0
COS(C)(=O)=O [METHANESULFONIC ACID METHYL ESTER] | 1 | –
CN(N=O)C(N)=O [N-METHYL-N-NITROSUREA] | 8 | Mean life extension [10]: >30
CNNCc1ccc(C(=O)NC(C)C)cc1 [PROCARBAZINE] | 5 | Mean life extension [11]: >30
CN(N=O)C(=O)N[C@@H](C=O)[C@@H](O)[C@H](O)[C@H](O)CO [STREPTOZOCIN] | – | Mean life extension [12]: 4
CCOS(=O)(=O)OCC [SULFURIC ACID DIETHYL ESTER] | 0 | –
COS(=O)(=O)OC [SULFURIC ACID DIMETHYL ESTER] | 3 | –
